Our source for the IC50, Ki and viability values is ChEMBL document CHEMBL1152665, “1,3,4-Oxadiazole-2(3H)-thione and its analogues: a new class of non-competitive nucleotide pyrophosphatases/phosphodiesterases 1 inhibitors” (Bioorg Med Chem, 2009).

The IC50 is the point on the concentration scale where inhibition reaches its midpoint. For orientation: Ki means the dissociation constant of the complex between target and ligand, obtained from inhibition or displacement. In general, viability refers to a per cent measure of how many cells are alive, often set against a control.

Series [1] in a line: Inhibition of snake venom NPP1 assessed as release of p-nitrophenol after 30 mins by microtitre plate spectrophotometry. Also on record: species or system Naja naja. In outline: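 Substrate: 0.33 mM bis-(p-nitrophenyl) phosphate. p-Nitrophenol release read at 410 nm, 37 °C, after 30 min incubation. Initial rates taken as OD/min change, run in triplicate. Cysteine and EDTA served as positive controls.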

The target in series [2] is T1, Ectonucleotide pyrophosphatase/phosphodiesterase family member 1 (Homo sapiens, UniProt P22413).
T1 sequence (P22413 whole entry): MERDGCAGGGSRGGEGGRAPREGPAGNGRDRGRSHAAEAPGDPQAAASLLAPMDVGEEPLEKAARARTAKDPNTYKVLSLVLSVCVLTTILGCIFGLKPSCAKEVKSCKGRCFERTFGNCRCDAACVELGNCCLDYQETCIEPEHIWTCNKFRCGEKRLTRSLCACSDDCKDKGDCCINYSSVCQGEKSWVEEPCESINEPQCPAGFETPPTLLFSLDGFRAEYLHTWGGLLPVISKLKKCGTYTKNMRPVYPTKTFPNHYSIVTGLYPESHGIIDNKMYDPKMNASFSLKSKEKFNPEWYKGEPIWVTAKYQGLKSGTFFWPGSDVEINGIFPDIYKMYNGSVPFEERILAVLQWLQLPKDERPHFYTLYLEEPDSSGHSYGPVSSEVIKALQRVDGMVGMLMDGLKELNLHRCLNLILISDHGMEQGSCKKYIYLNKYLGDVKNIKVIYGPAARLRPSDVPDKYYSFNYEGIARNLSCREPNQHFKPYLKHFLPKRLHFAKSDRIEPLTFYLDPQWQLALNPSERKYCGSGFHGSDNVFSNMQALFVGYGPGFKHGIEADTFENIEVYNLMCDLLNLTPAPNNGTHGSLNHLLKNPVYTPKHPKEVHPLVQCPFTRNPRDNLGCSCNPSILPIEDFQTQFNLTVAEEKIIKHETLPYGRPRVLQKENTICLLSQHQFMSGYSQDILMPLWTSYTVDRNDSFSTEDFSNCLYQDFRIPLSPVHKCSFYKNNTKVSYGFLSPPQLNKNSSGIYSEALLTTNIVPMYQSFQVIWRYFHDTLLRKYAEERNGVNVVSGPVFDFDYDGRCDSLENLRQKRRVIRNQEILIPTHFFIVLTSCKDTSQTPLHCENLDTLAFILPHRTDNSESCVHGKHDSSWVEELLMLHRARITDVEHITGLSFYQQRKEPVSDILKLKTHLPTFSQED
Nature of the series: Inhibition of human recombinant NPP1 assessed as release of p-nitrophenol by microtitre plate spectrophotometry. In outline: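 Soluble catalytic extracellular domain of human NPP1. Substrate p-nitrophenyl phenyl phosphonate in 20 mM Tris–HCl pH 8.0, 0.5 M NaCl, 1 mM CaCl2. p-Nitrophenol release read at 405 nm, 37 °C, microtitre plate. Triplicates; IC50 given with SEM of 3–5 experiments.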

Series [3] concerns the target T1, Ectonucleotide pyrophosphatase/phosphodiesterase family member 1. Put plainly: Noncompetitive inhibition of human recombinant NPP1 by Dixon plot analysis. In outline:
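Same human NPP1 assay at fixed inhibitor concentrations. Dixon plots run at p-nitrophenyl phenyl phosphonate 0.4, 0.6, 0.8 and 1.0 mM, and Lineweaver–Burk plots from initial velocities. Secondary replots were slope versus 1/[S], and 1/Vmaxapp or slope versus inhibitor. Ki is the mean of five values from these plots; points are means of three experiments.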

The nature of series [4]: Noncompetitive inhibition of snake venom NPP1 by Dixon plot analysis. Also on record: species or system Naja naja.
Series [5] in a line: Cytotoxicity against human neutrophils assessed as cell viability up to 200 ug/mL after 30 mins by WST1 assay. It is filed as cell-based, Neutrophil. In outline:
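Neutrophils isolated from heparinized venous blood of healthy volunteers (Ficoll sedimentation, ammonium chloride 0.83% RBC lysis), 1 × 10^7 cells/mL, exposed to compounds at 200–12.5 µg/mL (five concentrations) for 30 min. Then WST-1 0.25 mM, 3 h at 37 °C with shaking, absorbance 450 nm. Mean of five replicates; % viability relative to untreated control.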

Take `S=c1[nH]nc(-c2cccc(OCc3ccccc3)c2)o1`: the IC50 in series [1] (read-out: IC50) was greater than 1000 µM; in series [2] it was 494 µM. In series [3], the Ki is 360 µM.
In the case of `Oc1ccc(-c2n[nH]c(=S)s2)cc1`, the IC50 stood at 390 µM in series [1] (read-out: IC50) and 900 µM in series [2]. The Ki in series [4] came to 350 µM; in series [3], 850 µM.
In the same order, the values of `S=c1[nH]nc(CCCc2n[nH]c(=S)o2)o1` are 429 µM, 467 µM, 450 µM and 150 µM.
`CC(C)(C)[Si](C)(C)Oc1ccc(-c2n[nH]c(=S)s2)cc1`: the results for the half-inhibitory concentration (IC50) in series [1] (read-out: IC50) and in series [2] were 66.5 µM and greater than 1000 µM, respectively. In series [4], the Ki is 100 µM. The viability at 0.5 h in series [5] was greater than 90%.
Regarding `S=c1[nH]nc(Cc2n[nH]c(=S)s2)s1`, the IC50 in series [1] (read-out: IC50) worked out at 839 µM. Further, in series [4], the Ki was determined as 1050 µM. For the same molecule, the viability at 0.5 h in series [5] was greater than 90%.
With `CCCCCCCCn1nc(-c2ccc(OCc3ccccc3)cc2)oc1=S`, in series [1] (read-out: IC50), the IC50 was greater than 1000 µM.
Take `CC(C)(C)[Si](C)(C)Oc1ccc(-c2n[nH]c(=S)o2)cc1`: the results for the concentration for half-maximal inhibition (IC50) in series [1] (read-out: IC50) and in series [2] were 383 µM and 368 µM, respectively. Besides, the results for the Ki in series [4] and in series [3] were 375 µM and 360 µM, respectively. For the same molecule, in series [5], the viability at 0.5 h was greater than 90%.
With `Oc1ccc(-c2nn(Cc3ccccc3)c(=S)s2)cc1`, in series [1], the IC50 result was “Not Active”.
The same measure, in the same setting: as for `CCCn1nc(-c2ccc(O)cc2)sc1=S`, the entry is “Not Active”.
For the molecule `S=c1[nH]nc(Cc2n[nH]c(=S)o2)o1`, the IC50 is 850 µM in series [1] (read-out: IC50) and greater than 1000 µM in series [2]. Besides, the Ki in series [4] was 500 µM.
For `S=c1[nH]nc(-c2ccncc2)s1`, in that order: 660 µM, 998 µM and 525 µM.
As for `Oc1cccc(-c2n[nH]c(=S)o2)c1`, the 50% inhibitory concentration (IC50) in series [1] (read-out: IC50) is 1000 µM. Moreover, in series [4], affinity was put at a Ki of 1050 µM.
`S=c1sc(-c2ccc(OCc3ccccc3)cc2)nn1Cc1ccccc1`: the IC50 result in series [1] is “Not Active”.
As to `S=c1[nH]nc(-c2ccc(OCc3ccccc3)cc2)o1`, the 50% inhibitory concentration (IC50) in series [1] (read-out: IC50) is 900 µM; in series [2], 628 µM. Further, the Ki in series [4] worked out at 1400 µM; in series [3], 850 µM.
In the case of `CCCOc1ccc(-c2nn(CC)c(=S)s2)cc1`, in series [1], the IC50 entry is listed as “Not Active”.
Regarding `Oc1ccc(-c2n[nH]c(=S)o2)cc1`, the IC50 in series [1] (read-out: IC50) is 960 µM. Further, in series [4], the Ki turned out to be 1150 µM.
On to `S=c1[nH]nc(-c2ccncc2)o1`, for which the 50% inhibitory concentration (IC50) in series [1] (read-out: IC50) was greater than 1000 µM.
With `S=c1[nH]nc(C(c2ccccc2)c2ccccc2)s1`, the IC50 in series [1] (read-out: IC50) was greater than 1000 µM.
